# Source: ChEMBL document CHEMBL4706701, “Synthesis and biological activity of selenopsammaplin A and its analogues as antitumor agents with DOT1L inhibitory activity” (Bioorg Med Chem, 2021)
# The source made the active and inactive calls. No cut-off for these calls is given here.
# How the values were obtained:
# SNU-638 = assay: Cytotoxicity against human SNU-638 cells assessed as reduction in cell viability by SRB assay; type: functional, cell-based
# In short: (§1)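 Cells seeded in 96-well plates and exposed to compounds for the stated times. Zero-day controls were incubated 30 min. Cells were fixed and stained with 0.4% SRB in 1% acetic acid, and bound dye was dissolved in 10 mM Tris (pH 10.0). A515 was read, and IC50 was calculated by non-linear regression.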
# MCF-10A = assay: Cytotoxicity against human MCF-10A cells assessed as reduction in cell viability by SRB assay; type: cell-based; in short: as §1
# [1] = Selectivity ratio of IC50 for human MCF-10A cells to IC50 for human MDA-MB-231 cells; type: toxicity; conditions: MCF-10A cells versus MDA-MB-231 cells, read-out: Ratio IC50
# [2] = Selectivity ratio of IC50 for human MCF-10A cells to IC50 for human SK-HEP1 cells
# In short: (§2)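 Cytotoxicity by SRB assay: cells seeded in 96-well plates and treated with compounds; fixed, stained with 0.4% SRB in 1% acetic acid, dye dissolved in 10 mM Tris (pH 10.0), absorbance read at 515 nm. IC50 by non-linear regression, means of at least three experiments; ratio of MCF10A IC50 to cancer-line IC50.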
# SK-HEP1 = assay: Cytotoxicity against human SK-HEP1 cells assessed as reduction in cell viability by SRB assay; type: functional, cell-based; in short: as §1
# MDA-MB-231 [3] = assay: Cytotoxicity against human MDA-MB-231 cells assessed as reduction in cell viability by SRB assay; type: functional, cell-based; in short: as §1
# [4] = Selectivity ratio of IC50 for human MCF-10A cells to IC50 for human A549 cells; type: toxicity; conditions: MCF-10A cells versus A549 cells, read-out: Ratio IC50
# [5] = molecular target: Histone-lysine N-methyltransferase, H3 lysine-79 specific (Homo sapiens) (UniProt Q8TEK3); assay: Inhibition of human N-terminal GST-tagged DOT1L (2 to 416 residues) expressed in Escherichia coli at 200 nM using DOT1L substrate measured after 2 hrs in presence of SAM by ELISA
# Chain of Histone-lysine N-methyltransferase, H3 lysine-79 specific (Homo sapiens) (Q8TEK3 whole entry, looked up, the tested form may be a part): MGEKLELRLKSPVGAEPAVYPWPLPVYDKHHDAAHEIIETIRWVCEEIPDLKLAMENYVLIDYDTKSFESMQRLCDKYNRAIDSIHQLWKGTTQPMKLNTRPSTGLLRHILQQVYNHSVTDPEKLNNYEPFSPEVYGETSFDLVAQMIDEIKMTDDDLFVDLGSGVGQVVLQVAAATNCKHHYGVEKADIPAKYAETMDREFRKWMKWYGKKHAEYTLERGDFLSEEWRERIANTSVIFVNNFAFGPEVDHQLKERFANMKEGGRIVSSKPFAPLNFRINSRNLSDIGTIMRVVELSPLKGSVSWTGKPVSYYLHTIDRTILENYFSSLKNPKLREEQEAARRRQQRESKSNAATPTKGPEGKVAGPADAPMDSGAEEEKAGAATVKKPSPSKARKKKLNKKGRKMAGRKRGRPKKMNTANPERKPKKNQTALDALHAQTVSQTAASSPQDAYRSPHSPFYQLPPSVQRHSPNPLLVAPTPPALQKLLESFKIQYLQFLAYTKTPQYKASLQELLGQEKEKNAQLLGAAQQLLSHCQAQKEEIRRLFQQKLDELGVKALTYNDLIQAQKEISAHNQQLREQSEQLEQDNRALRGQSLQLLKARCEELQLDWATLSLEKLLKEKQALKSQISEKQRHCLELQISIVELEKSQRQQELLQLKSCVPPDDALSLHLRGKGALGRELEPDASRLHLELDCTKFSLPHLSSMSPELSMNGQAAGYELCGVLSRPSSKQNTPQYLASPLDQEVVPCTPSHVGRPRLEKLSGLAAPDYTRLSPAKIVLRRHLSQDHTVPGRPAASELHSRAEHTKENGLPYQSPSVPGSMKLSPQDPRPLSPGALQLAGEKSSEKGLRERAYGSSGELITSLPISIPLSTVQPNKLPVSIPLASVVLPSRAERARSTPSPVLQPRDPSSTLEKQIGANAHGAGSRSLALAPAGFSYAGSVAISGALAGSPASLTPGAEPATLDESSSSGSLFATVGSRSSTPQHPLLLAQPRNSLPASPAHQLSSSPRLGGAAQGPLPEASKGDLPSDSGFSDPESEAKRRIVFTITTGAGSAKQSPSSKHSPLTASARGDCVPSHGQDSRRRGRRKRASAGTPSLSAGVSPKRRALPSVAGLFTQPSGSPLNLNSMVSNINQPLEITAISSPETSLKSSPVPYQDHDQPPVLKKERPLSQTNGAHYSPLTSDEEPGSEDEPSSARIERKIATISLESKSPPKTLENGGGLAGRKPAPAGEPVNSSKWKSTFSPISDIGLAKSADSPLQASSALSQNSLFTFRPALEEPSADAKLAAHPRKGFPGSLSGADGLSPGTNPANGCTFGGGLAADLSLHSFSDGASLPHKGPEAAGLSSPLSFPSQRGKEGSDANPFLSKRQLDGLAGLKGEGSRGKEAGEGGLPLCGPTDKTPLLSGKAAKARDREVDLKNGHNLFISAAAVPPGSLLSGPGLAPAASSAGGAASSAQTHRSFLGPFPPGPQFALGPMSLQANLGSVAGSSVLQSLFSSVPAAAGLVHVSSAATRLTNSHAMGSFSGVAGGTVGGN
# In short: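 Cell-free DOT1L enzyme activity assay using 500 ng DOT1L per well. Compound was incubated 2 h before read-out. EPZ-5676 (100 nM) was the positive control. Mean ± SD (n = 3), representative of three separate experiments.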
# [6] = molecular target: Histone-lysine N-methyltransferase, H3 lysine-79 specific (Homo sapiens) (UniProt Q8TEK3); assay: Inhibition of DOT1L in human MDA-MB-231 cells assessed as down regulation of H3K79me2 expression at 200 nM by Western blot analysis; type: cell-based
# In short: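 MDA-MB-231 lysates were made in 2× SDS sample buffer with vanadate and fluoride. 5-20 μg protein was run on 8–15% SDS-PAGE and blotted to PVDF. Membranes were blocked in 5% BSA, probed for H3K79me2 with total histone H3, and detected by ECL. Mean ± SD (n = 3), representative of three separate experiments.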
# [7] = Selectivity ratio of IC50 for human MCF-10A cells to IC50 for human HCT-116 cells; type: toxicity; conditions: MCF-10A cells versus HCT-116 cells, read-out: Ratio IC50
# A549 = assay: Cytotoxicity against human A549 cells assessed as reduction in cell viability by SRB assay; type: functional, cell-based; in short: as §1
# HCT-116 = assay: Cytotoxicity against human HCT-116 cells assessed as reduction in cell viability by SRB assay; type: functional, cell-based; in short: as §1
# [8] = Selectivity ratio of IC50 for human MCF-10A cells to IC50 for human SNU-638 cells; in short: as §2
# [9] = molecular target: Histone-lysine N-methyltransferase, H3 lysine-79 specific (Homo sapiens) (UniProt Q8TEK3); assay: Inhibition of DOT1L in human MDA-MB-231 cells assessed as effect on histone H3 methylation at 200 nM by Western blot analysis; type: cell-based
# In short: (§3)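 MDA-MB-231 cell lysates in 2× SDS buffer, protein by BCA; 5–20 μg on 8–15% SDS-PAGE, transferred to PVDF, BSA-blocked and probed with antibodies to H3K4me2, H3K27me2, H3K36me2, H3K79me2 and total histone H3; ECL detection. Mean ± SD (n = 3), three separate experiments.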
# [10] = molecular target: Histone-lysine N-methyltransferase, H3 lysine-79 specific (Homo sapiens) (UniProt Q8TEK3); assay: Inhibition of DOT1L in human MDA-MB-231 cells assessed as effect on H3K4 methylation at 200 nM by Western blot analysis; type: cell-based; in short: as §3
# MDA-MB-231 [11] = assay: Antiinvasive activity in human MDA-MB-231 cells assessed as reduction in cell invasion through matrigel-coated chamber at 400 nM after 24 hrs by diff-quik staining based microscopic analysis; type: functional
# In short: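 MDA-MB-231 cells pretreated with compound (50–400 nM) for 24 h, harvested into serum-free medium and plated at 0.5–1 × 10⁶ cells/chamber on transwell inserts (8 μm pores) coated with type I collagen and 1:20 Matrigel/PBS; 30% FBS medium as chemoattractant below. After 24 h, invaded cells fixed, Diff-Quik stained, counted in 5 random fields at 200×; three separate experiments.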
# [12] = molecular target: Histone-lysine N-methyltransferase, H3 lysine-79 specific (Homo sapiens) (UniProt Q8TEK3); assay: Inhibition of DOT1L in human MDA-MB-231 cells assessed as effect on H3K36 methylation at 200 nM by Western blot analysis; type: cell-based; in short: as §3
# MDA-MB-231 [13] = assay: Antimigratory activity in human MDA-MB-231 cells assessed as suppression of wound closure at 400 nM after 24 hrs by microscopic analysis; type: functional, cell-based
# In short: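 MDA-MB-231 monolayers at 80–90% confluence scratched with a pipette tip, washed with PBS, then kept 24 h in medium with 1% FBS plus compound at various concentrations. Wounds photographed at 0 and 24 h; area measured by image analysis and expressed as wound healing (%) relative to the 0 h area. Mean ± SD (n = 3), three separate experiments.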
# [14] = molecular target: Histone-lysine N-methyltransferase, H3 lysine-79 specific (Homo sapiens) (UniProt Q8TEK3); assay: Inhibition of DOT1L in human MDA-MB-231 cells assessed as effect on H3K27 methylation at 200 nM by Western blot analysis; type: cell-based; in short: as §3
# [15] = Toxicity in human MDA-MB-231 cells xenografted BALB/c nu mouse assessed as body weight loss at 5 mg/kg, ip administered thrice per week for 38 days measured once per week during compound dosing; type: organism-based; conditions: in vivo, 912 h, time 38 day
# In short: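 Female BALB/c-nu mice (5–6 wk) given 1 × 10⁷ luciferase-expressing MDA-MB-231 cells in 50:50 DMEM/Matrigel into the fourth fat pad; randomized after 10 days (six per group). Dosed ip in EtOH/Cremophor/saline (5:5:90) three times weekly for 38 days. Tumor L, W, H measured by caliper, volume = LWH/2; body weight weekly; tumors excised and weighed at termination.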
SMILES,IC50 (SNU-638),IC50 (SK-HEP1),IC50 (MDA-MB-231 [3]),inhibition [5],H3K79me2 downregulation (active/not active) [6],IC50 (A549),IC50 (HCT-116),other results
O=C(NCC[Se][Se]CCNC(=O)/C(Cc1ccc(O)c(Br)c1)=N/O)/C(Cc1ccc(O)c(Br)c1)=N/O,20 nM,210 nM,160 nM,Active,Active,30 nM,10 nM,IC50 (MCF-10A): 16100 nM; selectivity ratio [1]: > 100; Ratio IC50 [2]: 77; selectivity ratio [4]: > 100; selectivity ratio [7]: > 100; Ratio IC50 [8]: >100
O=C(NCC[Se][Se]CCNC(=O)/C(Cc1ccc(F)c(F)c1)=N/O)/C(Cc1ccc(F)c(F)c1)=N/O,50 nM,270 nM,420 nM,,Active,330 nM,180 nM,
O=C(NCC[Se][Se]CCNC(=O)/C(Cc1ccc(OCc2ccccc2)cc1)=N/O)/C(Cc1ccc(OCc2ccccc2)cc1)=N/O,410 nM,280 nM,140 nM,Active,Active,140 nM,100 nM,
O=C(NCCSSCCNC(=O)/C(Cc1ccc(O)c(Br)c1)=N/O)/C(Cc1ccc(O)c(Br)c1)=N/O [PSAMMAPLIN A],560 nM,1290 nM,1310 nM,inactive,,1760 nM,610 nM,inhibition [9]: inactive; inhibition [10]: inactive; Activity (MDA-MB-231 [11]): inactive; inhibition [12]: inactive; Activity (MDA-MB-231 [13]): inactive; inhibition [14]: inactive
O=C(NCC[Se][Se]CCNC(=O)/C(Cc1ccc(Br)cc1)=N/O)/C(Cc1ccc(Br)cc1)=N/O,150 nM,310 nM,390 nM,,Active,310 nM,170 nM,
CC(=O)O[C@H]1C(=O)[C@@]2(C)[C@H]([C@H](OC(=O)c3ccccc3)[C@]3(O)C[C@H](OC(=O)[C@H](O)[C@@H](NC(=O)c4ccccc4)c4ccccc4)C(C)=C1C3(C)C)[C@]1(OC(C)=O)CO[C@@H]1C[C@@H]2O [PACLITAXEL],,,,,,,,Activity [15]: Toxic
CCOc1ccc(C/C(=N\O)C(=O)NCC[Se][Se]CCNC(=O)/C(Cc2ccc(OCC)cc2)=N/O)cc1,30 nM,180 nM,200 nM,Active,Active,50 nM,70 nM,
O=C(NCC[Se][Se]CCNC(=O)/C(Cc1ccc(O)c(Cl)c1)=N/O)/C(Cc1ccc(O)c(Cl)c1)=N/O,10 nM,110 nM,170 nM,Active,Active,20 nM,10 nM,
CC(C)(C)c1ccc(C/C(=N\O)C(=O)NCC[Se][Se]CCNC(=O)/C(Cc2ccc(C(C)(C)C)cc2)=N/O)cc1,280 nM,190 nM,100 nM,Active,Active,100 nM,130 nM,
O=C(NCC[Se][Se]CCNC(=O)/C(Cc1ccc(Cl)cc1)=N/O)/C(Cc1ccc(Cl)cc1)=N/O,220 nM,330 nM,330 nM,,Active,250 nM,280 nM,
O=C(NCC[Se][Se]CCNC(=O)/C(Cc1ccc(F)cc1)=N/O)/C(Cc1ccc(F)cc1)=N/O,70 nM,140 nM,130 nM,,,100 nM,110 nM,
COc1cc([C@@H]2c3cc4c(cc3[C@@H](O[C@@H]3O[C@@H]5CO[C@@H](C)O[C@H]5[C@H](O)[C@H]3O)[C@H]3COC(=O)[C@H]23)OCO4)cc(OC)c1O [ETOPOSIDE],200 nM,400 nM,8700 nM,,,,1200 nM,
O=C(NCC[Se][Se]CCNC(=O)/C(Cc1ccc2ccccc2c1)=N/O)/C(Cc1ccc2ccccc2c1)=N/O,270 nM,170 nM,190 nM,,inactive,380 nM,120 nM,
O=C(NCC[Se][Se]CCNC(=O)/C(Cc1ccc(O)c(F)c1)=N/O)/C(Cc1ccc(O)c(F)c1)=N/O,20 nM,130 nM,190 nM,Active,Active,20 nM,10 nM,
O=C(NCC[Se][Se]CCNC(=O)/C(Cc1ccc([N+](=O)[O-])cc1)=N/O)/C(Cc1ccc([N+](=O)[O-])cc1)=N/O,60 nM,170 nM,90 nM,Active,Active,90 nM,90 nM,
O=C(NCC[Se][Se]CCNC(=O)/C(Cc1ccc(Cl)c(Cl)c1)=N/O)/C(Cc1ccc(Cl)c(Cl)c1)=N/O,180 nM,320 nM,250 nM,,Active,280 nM,520 nM,
